The target in series [1] is T1, Protein cereblon/Tyrosine-protein kinase BTK (Homo sapiens) (UniProt Q06187+Q96SW2). The series is described as follows: PROTAC activity at CRBN/ BTK in human Ramos cells assessed as induction of BTK degradation at 500 nM incubated for 24 hrs by immunoblot analysis relative to control. In kind it is cell-based. In outline: (§1)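 Ramos cells in supplemented RPMI 1640 were plated at 3×10^5 cells/well and treated with compound for 24 h. Lysates in SDS sample buffer were heated at 100 °C for 15 min and run on 10% SDS-PAGE, then transferred to PVDF. Membranes were probed overnight at 4 °C for BTK, GSPT1 and β-actin.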
For orientation: In western blotting, separated proteins are transferred to a membrane and probed.

For series [2], the target named is T1, Protein cereblon/Tyrosine-protein kinase BTK (Homo sapiens). The series is described as follows: PROTAC activity at CRBN/ BTK in human Ramos cells assessed as induction of BTK degradation at 250 nM incubated for 24 hrs by immunoblot analysis relative to control. The class given is cell-based. The essentials: as §1
The nature of series [3]: Stability in monkey liver microsomes assessed as intrinsic clearance measured per mg protein at 1 uM preincubated for 10 mins followed by reaction initiation measured upto 60 mins in presence of NADPH. The class given is ADME, Macaca mulatta, Microsome. The following applies: rhesus monkey, time < 70 min, read-out: CLH. The essentials: (§2)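 Compound at 1 μM final was incubated with 0.5 mg/mL mouse, rat, dog, monkey or human liver microsomes in 100 mM PBS, pH 7.4, with 1 mM NADPH at 37 °C after a 10 min preincubation. Reactions were stopped at 0, 5, 15, 30 and 60 min with ice-cold acetonitrile containing tolbutamide. Supernatants were taken for bioanalysis.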
A general note: Liver microsomes are a subcellular fraction often used to study metabolism.

Series [4] in a line: Stability in dog liver microsomes assessed as intrinsic clearance measured per mg protein at 1 uM preincubated for 10 mins followed by reaction initiation measured upto 60 mins in presence of NADPH. In kind it is ADME, Canis lupus familiaris, Microsome. The note with it: time < 70 min, read-out: CLH. In outline: as §2
Series [5] in a line: Apparent permeability across apical to basal side in MDCK-II cells assessed as compound recovery at 10 uM measured for 120 mins by LC-MS/MS analysis. The class given is ADME, cell-based, Canis lupus familiaris. The following applies: dog, read-out: Drug recovery. The essentials: (§3)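 MDCK monolayers were grown on Transwell inserts (5 x 10^4 cells/cm²) and used at day 5. Compound at 10 μM in HBSS with 10 mM Hepes, pH 7.40, was dosed apically or basolaterally and incubated at 37±1 °C. Receiver and donor samples were taken at 120 min and quantified by LC-MS/MS against an internal standard. Lucifer yellow passage below 1% confirmed monolayer integrity.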

Series [6] is described as follows: Stability in mouse liver microsomes assessed as intrinsic clearance measured per mg protein at 1 uM preincubated for 10 mins followed by reaction initiation measured upto 60 mins in presence of NADPH. The class given is ADME, Microsome. The note with it: time < 70 min, read-out: CLH. In outline:
as §2

The nature of series [7]: Apparent permeability across basal to apical side in MDCK-II cells at 10 uM measured for 120 mins by LC-MS/MS analysis. In kind it is ADME, cell-based, Canis lupus familiaris. The following applies: dog. The essentials:
(§4)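 MDCK monolayers were grown on Transwell inserts (5 x 10^4 cells/cm²) and used at day 5. Compound at 10 μM in HBSS with 10 mM Hepes, pH 7.40, was dosed apically or basolaterally and incubated at 37±1 °C. Lucifer yellow passage below 1% confirmed monolayer integrity.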

A short description of series [8]: Tmax in BALB/c mouse at 5 mg/kg, po measured for 24 hrs by LCMS analysis. The class given is ADME, organism-based. The following applies: in vivo. In outline: (§5)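 Male Balb/c mice, 9 per group, dosed intragastrically at 5 mg/kg; the same compounds were also given iv at 2 mg/kg. Blood was drawn into EDTA-K2 tubes at 0.25, 0.5, 1, 2, 4, 6, 8 and 24 h. Plasma proteins were precipitated with acetonitrile containing tolbutamide. Quantification was by LC-MS on a C18 column with a formic acid water/acetonitrile gradient.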

The target of series [9] is T1, Protein cereblon/Tyrosine-protein kinase BTK (Homo sapiens). The series is described as follows: PROTAC activity at CRBN/ BTK in human Ramos cells assessed as induction of BTK degradation at 100 nM incubated for 24 hrs by immunoblot analysis relative to control. In kind it is cell-based. The essentials:
as §1

The nature of series [10]: Clearance in BALB/c mouse at 2 mg/kg, iv measured for 24 hrs by LCMS analysis. The class given is ADME, organism-based. The note with it: in vivo. In outline:
(§6)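 Male Balb/c mice, 9 per group, dosed intravenously at 2 mg/kg. Blood was drawn into EDTA-K2 tubes at 0.083, 0.25, 0.5, 1, 2, 4, 6, 8 and 24 h. Plasma was separated by centrifugation at 2000 g for 10 min and precipitated with acetonitrile containing tolbutamide internal standard. Analysis was by LC-MS on a polar C18 column with a water/acetonitrile 0.1% formic acid gradient.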

Series [11] is described as follows: Cmax in BALB/c mouse at 5 mg/kg, po measured for 24 hrs by LCMS analysis. The note with it: in vivo. Details: dose 5 mg/kg, time 24 hrs, route po. The class given is ADME, organism-based. In outline:
as §5

Series [12] can be described thus: Apparent permeability across basal to apical side in MDCK-II cells assessed as compound recovery at 10 uM measured for 120 mins by LC-MS/MS analysis. The note with it: dog, read-out: Drug recovery. The class given is ADME, cell-based, Canis lupus familiaris. The essentials: as §3
Series [13] is described as follows: Stability in rat liver microsomes assessed as intrinsic clearance measured per mg protein at 1 uM preincubated for 10 mins followed by reaction initiation measured upto 60 mins in presence of NADPH. In kind it is ADME, Microsome. The note with it: time < 70 min, read-out: CLH. The essentials: as §2
Series [14] addresses T1, Protein cereblon/Tyrosine-protein kinase BTK (Homo sapiens). As to the kind of experiment: PROTAC activity at CRBN/ BTK in human Ramos cells assessed as induction of BTK degradation at 30 nM incubated for 24 hrs by immunoblot analysis. The class given is cell-based. In outline: as §1
For series [15] the target is unchanged. The series is described as follows: PROTAC activity at CRBN/ BTK in human DOHH-2 cells assessed as induction of BTK degradation at 1.2 to 300 nM incubated for 24 hrs by immunoblot analysis. The class given is cell-based. The following applies: dose 1.2-300 nM. In outline:
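DOHH2 cells were grown in RPMI 1640 with 10% FBS, 1% penicillin-streptomycin, 1% nonessential amino acids and 50 µM 2-mercaptoethanol at 37 °C under 5% CO₂. Cells were treated with compound at various concentrations, lysed in SDS buffer and separated on 10% SDS-PAGE. Blots were transferred to PVDF and probed for BTK, with β-actin as loading control.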

The nature of series [16]: Solubility in DMSO:Cremophor EL:1xPBS mixture at 10 mg/ml. The class given is physicochemical.
The nature of series [17]: Stability in dog liver microsomes assessed as half life at 1 uM preincubated for 10 mins followed by reaction initiation measured upto 60 mins in presence of NADPH. The following applies: time < 70 min. The class given is ADME, Canis lupus familiaris, Microsome. The essentials: as §2
Series [18] can be described thus: Half life in BALB/c mouse at 5 mg/kg, po measured for 24 hrs by LCMS analysis. The class given is ADME, organism-based. The following applies: in vivo. In outline:
as §5

The nature of series [19]: AUClast in BALB/c mouse at 5 mg/kg, po measured for 24 hrs by LCMS analysis. The note with it: in vivo. In kind it is ADME, organism-based. Also on record: dose 5 mg/kg, time 24 hrs, route po. In outline:
as §5

Series [20] in a line: Half life in BALB/c mouse at 2 mg/kg, iv measured for 24 hrs by LCMS analysis. In kind it is ADME, organism-based. The following applies: in vivo. In outline: as §6
Series [21] is described as follows: Stability in monkey liver microsomes assessed as half life at 1 uM preincubated for 10 mins followed by reaction initiation measured upto 60 mins in presence of NADPH. The following applies: rhesus monkey, time < 70 min. In kind it is ADME, Macaca mulatta, Microsome. The essentials:
as §2

Series [22] is described as follows: Solubility in DMSO:Cremophor EL:1xPBS mixture at 10 mg/ml incubated for 7 days. The note with it: 168 h, time 7 day. In kind it is physicochemical.
Series [23] is described as follows: Stability in human liver microsomes assessed as intrinsic clearance measured per mg protein at 1 uM preincubated for 10 mins followed by reaction initiation measured upto 60 mins in presence of NADPH. The class given is ADME, Microsome. The note with it: time < 70 min, read-out: CLH. In outline:
as §2

A short description of series [24]: Apparent permeability across apical to basal side in MDCK-II cells at 10 uM measured for 120 mins by LC-MS/MS analysis. The class given is ADME, cell-based, Canis lupus familiaris. The note with it: dog. The essentials: as §4
Series [25] is described as follows: Oral bioavailability in BALB/c mouse at 5 mg/kg measured for 24 hrs by LCMS analysis. In kind it is ADME, organism-based. The following applies: in vivo. In outline: as §5
Series [26] in a line: Stability in rat liver microsomes assessed as half life at 1 uM preincubated for 10 mins followed by reaction initiation measured upto 60 mins in presence of NADPH. In kind it is ADME, Microsome. The following applies: time < 70 min. The essentials:
as §2

Series [27] is described as follows: AUClast in BALB/c mouse at 2 mg/kg, iv measured for 24 hrs by LCMS analysis. The class given is ADME, organism-based. Also on record: time 24 hrs, dose 2 mg/kg, route iv. The note with it: in vivo. In outline:
as §6

Series [28] can be described thus: Stability in mouse liver microsomes assessed as half life at 1 uM preincubated for 10 mins followed by reaction initiation measured upto 60 mins in presence of NADPH. The class given is ADME, Microsome. The note with it: time < 70 min. In outline: as §2
The nature of series [29]: Apparent volume of distribution in BALB/c mouse at 2 mg/kg, iv measured for 24 hrs by LCMS analysis. The class given is ADME, organism-based. The note with it: in vivo, read-out: Vz. In outline: as §6
Series [30] is described as follows: Stability in human liver microsomes assessed as half life at 1 uM preincubated for 10 mins followed by reaction initiation measured upto 60 mins in presence of NADPH. In kind it is ADME, Microsome. The following applies: time < 70 min. The essentials: as §2

As usually defined, the Papp B→A is the apparent permeability from the basolateral to the apical side of a cell layer. In general, Tmax refers to the time at which the peak concentration occurs. Broadly, the clearance is the volume of plasma or blood freed of the substance per unit of time. The term Cmax denotes the highest concentration seen after dosing. For orientation: half-life means how long it takes for the measured level to halve. A word on the AUC(0-t): it is the area under the concentration-time curve up to a stated or last time point. Broadly, the Papp A→B is the apparent permeability from the apical to the basolateral side of a cell layer. What is called bioavailability is the share of a dose that reaches the circulation, judged against a reference dose that is usually intravenous.

The source made the active and inactive calls. The calls are words filed in the database; no cut-off is given here.

T1 sequence (Q06187 2-659 limits assumed): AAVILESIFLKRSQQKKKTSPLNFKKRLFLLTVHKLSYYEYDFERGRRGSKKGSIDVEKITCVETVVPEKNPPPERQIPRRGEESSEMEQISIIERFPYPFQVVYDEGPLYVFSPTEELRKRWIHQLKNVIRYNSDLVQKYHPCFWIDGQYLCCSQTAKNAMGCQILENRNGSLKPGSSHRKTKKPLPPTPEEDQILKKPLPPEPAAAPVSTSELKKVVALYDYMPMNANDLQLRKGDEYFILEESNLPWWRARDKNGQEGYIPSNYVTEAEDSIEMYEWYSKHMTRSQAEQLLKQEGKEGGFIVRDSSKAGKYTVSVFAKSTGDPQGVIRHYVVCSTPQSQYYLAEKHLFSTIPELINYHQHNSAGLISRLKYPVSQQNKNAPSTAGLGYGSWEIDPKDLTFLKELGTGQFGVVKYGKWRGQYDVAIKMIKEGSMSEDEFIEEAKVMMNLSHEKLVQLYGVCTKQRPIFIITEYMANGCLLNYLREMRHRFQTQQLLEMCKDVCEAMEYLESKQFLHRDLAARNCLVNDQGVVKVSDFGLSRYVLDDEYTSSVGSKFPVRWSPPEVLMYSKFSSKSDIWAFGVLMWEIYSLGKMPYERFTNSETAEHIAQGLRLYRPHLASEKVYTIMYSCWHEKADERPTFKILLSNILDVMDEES
T1 sequence (Q96SW2 whole entry partner): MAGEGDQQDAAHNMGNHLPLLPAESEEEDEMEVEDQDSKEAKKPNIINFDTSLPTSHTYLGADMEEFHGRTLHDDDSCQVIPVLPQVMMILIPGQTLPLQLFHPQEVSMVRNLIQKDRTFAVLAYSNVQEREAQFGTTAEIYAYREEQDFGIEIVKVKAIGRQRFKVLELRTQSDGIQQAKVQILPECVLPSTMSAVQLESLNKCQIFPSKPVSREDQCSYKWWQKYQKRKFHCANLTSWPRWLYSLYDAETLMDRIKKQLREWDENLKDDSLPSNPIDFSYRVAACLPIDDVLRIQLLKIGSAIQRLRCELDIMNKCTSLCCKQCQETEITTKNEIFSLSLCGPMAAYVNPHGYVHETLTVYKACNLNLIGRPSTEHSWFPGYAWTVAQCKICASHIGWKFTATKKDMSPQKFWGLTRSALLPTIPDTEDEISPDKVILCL

As to `Nc1ncnc2c1c(-c1ccc(Oc3ccccc3)cc1)nn2[C@@H]1CCCN(C(=O)c2ccc(-c3ccc(Nc4ccc5c(c4)C(=O)N(C4CCC(=O)NC4=O)C5=O)cc3)cc2)C1` (stereo not given in full), the Activity in series [1] was 38.8%; in series [2] it was 38.4%.
On to `Nc1ncnc2c1c(-c1ccc(Oc3ccccc3)cc1)nn2[C@@H]1CCCN(C(=O)c2ccc(CNc3ccc4c(c3)C(=O)N(C3CCC(=O)NC3=O)C4=O)cc2)C1` (stereo not given in full), for which the microsomal CLint at 1 µM in series [3] was found to be 4.52 µL/min/mg; in series [4] it was 5.45 µL/min/mg; in series [6], 10.2 µL/min/mg; in series [13], 7.66 µL/min/mg; in series [23], 9.83 µL/min/mg. Also, the figures for the recovery at 2 h, 10 µM in series [5] and in series [12] were 111% and 116%, respectively. Moreover, the Papp B→A at 2 h, 10 µM in series [7] was 0.01 ×10⁻⁶ cm/s. Besides, in [8], the Tmax is 0.5 h. The Activity in series [9] amounted to 18.3%; in series [14], 20.7%. In series [10], the clearance was 11.8 mL/min/kg. Moreover, in series [11], the Cmax stood at 252 ng/mL. In series [15], the outcome was Active. Besides, the solubility entry in series [16] and in series [22] was “Soluble” each time. Moreover, the half-life at 1 µM in series [17] amounted to 4.24 h; in series [21] it was 5.11 h; in series [26], 3.02 h; in [28], 2.26 h; in [30] it was 2.35 h. Further, the half-life in series [18] was 0.52 h; in series [20], 0.98 h. Also, the AUC(0-t) at 24 h came out at 336 ng·h/mL in [19] and 2810 ng·h/mL in series [27]. Besides, the Papp A→B at 2 h, 10 µM in series [24] is 0.016 ×10⁻⁶ cm/s. The same compound registered a bioavailability in series [25] of 4.78%. Further, the Vd in series [29] is 0.998 L/kg.

(Values after ChEMBL document CHEMBL5329164, “Design, synthesis, and evaluation of BTK-targeting PROTACs with optimized bioavailability in vitro and in vivo” (RSC Med Chem, 2023).)
